Experimental data: ChEMBL document CHEMBL1641392, “Triterpenes from Garcia parviflora. Cytotoxic evaluation of natural and semisynthetic friedelanes” (J Nat Prod, 2010)

Experiments:
Format in all cases: functional, cell-based
SK-LU-1 = assay: Cytotoxicity against human SK-LU-1 cells after 48 hrs by sulforhodamine B assay
Outline: (§1)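 Cells (NCI source) in RPMI-1640 with 10% FBS and antibiotics, 37 °C, 5% CO2. Seeded at 5 × 10^4 cells/mL (K562, MCF-7), 7.5 × 10^4 (U251, PC-3, SKLU-1), or 10 × 10^4 (HCT-15). After 24 h, DMSO-dissolved compounds added for 48 h. Fixed with cold TCA, stained with 0.4% SRB, Tris-extracted, read at 515 nm. IC50 from linear regression of dose-response curves.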

MCF7 = assay: Cytotoxicity against human MCF7 cells after 48 hrs by sulforhodamine B assay; outline: as §1
PC-3 = assay: Cytotoxicity against human PC3 cells after 48 hrs by sulforhodamine B assay; outline: as §1
U-251 = assay: Cytotoxicity against human U251 cells after 48 hrs by sulforhodamine B assay; conditions: U-251, 48 h; outline: as §1
K562 = assay: Cytotoxicity against human K562 cells after 48 hrs by sulforhodamine B assay; outline: as §1
HCT-15 = assay: Cytotoxicity against human HCT15 cells after 48 hrs by sulforhodamine B assay; conditions: HCT-15, 48 h; outline: as §1

Compound | Activity (SK-LU-1) | Activity (MCF7) | Activity (PC-3) | IC50 (U-251) [µM] | Activity (K562) | IC50 (HCT-15) [µM]
C=C[C@@H]1[C@@](C)([C@@H](C)C(=O)O)CC[C@H]2[C@@]1(C)CC[C@@]1(C)[C@@H]3CC(C)(C)CC[C@]3(C)CC[C@]21C | Not toxic | Not toxic | Not toxic | 36.8 | Not toxic | –
C[C@H]1C(=O)C[C@@H](O)[C@@H]2[C@]1(C)CC[C@H]1[C@@]2(C)CC[C@@]2(C)[C@@H]3CC(C)(C)CC[C@]3(C)CC[C@]12C | Not toxic | Not toxic | Not toxic | – | Not toxic | –
C[C@H]1OC(=O)CC[C@@H]2[C@]1(C)CC[C@H]1[C@@]2(C)CC[C@@]2(C)[C@@H]3CC(C)(C)CC[C@]3(C)CC[C@]12C [FRIEDELIN-3,4-LACTONE] | Not toxic | Not toxic | Not toxic | 17.1 | Not toxic | –
CC(=O)O[C@H]1C[C@@H](O)[C@@H]2[C@](C)(CC[C@H]3[C@@]2(C)CC[C@@]2(C)[C@@H]4CC(C)(C)CC[C@]4(C)CC[C@]32C)[C@H]1C | Not toxic | Not toxic | Not toxic | – | Not toxic | –
CC(=O)O[C@H]1CC[C@]2(C)[C@H]3CC[C@]4(C)C(=CC[C@@]5(C(=O)O)CCC(C)(C)C[C@H]54)[C@]3(C)CC[C@H]2C1(C)C [ACETYL ALEURITOLIC ACID] | Not toxic | Not toxic | Not toxic | 8.4 | Not toxic | –
C[C@H]1/C(=N/O)C[C@@H](O)[C@@H]2[C@]1(C)CC[C@H]1[C@@]2(C)CC[C@@]2(C)[C@@H]3CC(C)(C)CC[C@]3(C)CC[C@]12C | Not toxic | Not toxic | Not toxic | – | Not toxic | –
C[C@H]1C(=O)CC(=O)[C@@H]2[C@]1(C)CC[C@H]1[C@@]2(C)CC[C@@]2(C)[C@@H]3CC(C)(C)CC[C@]3(C)CC[C@]12C | Not toxic | Not toxic | Not toxic | – | Not toxic | –
C[C@H]1NC(=O)C[C@@H](O)[C@@H]2[C@]1(C)CC[C@H]1[C@@]2(C)CC[C@@]2(C)[C@@H]3CC(C)(C)CC[C@]3(C)CC[C@]12C | Not toxic | Not toxic | Not toxic | – | Not toxic | –
CC(=O)O[C@H]1C[C@@H](OC(C)=O)[C@@H]2[C@](C)(CC[C@H]3[C@@]2(C)CC[C@@]2(C)[C@@H]4CC(C)(C)CC[C@]4(C)CC[C@]32C)[C@H]1C | Not toxic | Not toxic | Not toxic | – | Not toxic | –
C[C@H]1C(=O)C=C[C@@H]2[C@]1(C)CC[C@H]1[C@@]2(C)CC[C@@]2(C)[C@@H]3CC(C)(C)CC[C@]3(C)CC[C@]12C | Not toxic | Not toxic | Not toxic | – | Not toxic | –
CC1(C)CC[C@]2(C)CC[C@]3(C)[C@H]4CC[C@@]5(C)[C@@H](CC[C@H](O)[C@@H]5C(=O)O)[C@]4(C)CC[C@@]3(C)[C@@H]2C1 | Not toxic | Not toxic | Not toxic | – | Not toxic | –
C[C@H]1OC(=O)C[C@@H](O)[C@@H]2[C@]1(C)CC[C@H]1[C@@]2(C)CC[C@@]2(C)[C@@H]3CC(C)(C)CC[C@]3(C)CC[C@]12C | Not toxic | Not toxic | Not toxic | – | Not toxic | –
CC1(C)CC[C@]2(C)CC[C@]3(C)[C@H]4CC[C@@]5(C)[C@@H](C=CC(=O)[C@@]5(C)O)[C@]4(C)CC[C@@]3(C)[C@@H]2C1 | Not toxic | Not toxic | Not toxic | – | Not toxic | 41.8
C[C@H]1[C@@H](O)C[C@@H](O)[C@@H]2[C@]1(C)CC[C@H]1[C@@]2(C)CC[C@@]2(C)[C@@H]3CC(C)(C)CC[C@]3(C)CC[C@]12C | Not toxic | Not toxic | Not toxic | 22.8 | Not toxic | –
